Assays:
BRSK1 = BRSK1 (Homo sapiens, UniProt Q8TDC3); experiment: kinase panel; format: biochemical
CYP3A4 = CYP3A4 Induction Reporter Gene; format: cell-based; conditions: human, CYP3A4 induction reporter gene assay (cell line not given)
SGK1 = SGK1 (Homo sapiens, UniProt O00141); experiment: kinase panel; format: biochemical
FER = FER (Homo sapiens, UniProt P16591); experiment: kinase panel; format: biochemical
P70S6K1 = P70S6K1 (Homo sapiens, UniProt P23443); experiment: kinase panel; format: biochemical
DYRK1A = DYRK1A (Homo sapiens, UniProt Q13627); experiment: kinase panel; format: biochemical
TBK1 = TBK1 (Homo sapiens, UniProt Q9UHD2); experiment: kinase panel; format: biochemical
[1] = target: Pregnane X Receptor (PXR; SXR) (Homo sapiens, UniProt O75469); experiment: Pregnane X Receptor; format: binding
Chain of Pregnane X Receptor (PXR; SXR) (O75469 whole entry, species assumed): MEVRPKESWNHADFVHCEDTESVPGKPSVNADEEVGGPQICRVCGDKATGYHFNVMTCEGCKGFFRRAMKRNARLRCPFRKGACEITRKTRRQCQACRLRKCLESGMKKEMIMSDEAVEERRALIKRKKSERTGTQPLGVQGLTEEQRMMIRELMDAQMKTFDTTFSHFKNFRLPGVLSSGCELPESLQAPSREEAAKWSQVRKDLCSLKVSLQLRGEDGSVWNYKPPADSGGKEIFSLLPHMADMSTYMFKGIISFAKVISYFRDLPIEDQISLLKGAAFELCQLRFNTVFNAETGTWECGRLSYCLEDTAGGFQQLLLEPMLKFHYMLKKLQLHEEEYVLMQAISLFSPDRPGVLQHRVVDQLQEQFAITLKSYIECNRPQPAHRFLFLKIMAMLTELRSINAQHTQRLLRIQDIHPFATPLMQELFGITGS

SNF1LK2 = SNF1LK2 (Homo sapiens, UniProt Q9H0K1); experiment: kinase panel; format: biochemical
HIPK1 = HIPK1 (Homo sapiens, UniProt Q86Z02); experiment: kinase panel; format: biochemical
[2] = Mouse pharmacokinetic studies; format: in vivo; conditions: 20 mg/kg
PI3K-DELTA = PI3K-DELTA (Homo sapiens, UniProt O00329); experiment: kinase panel; format: biochemical
BMX = BMX (Homo sapiens, UniProt P51813); experiment: kinase panel; format: biochemical
Chain of BMX (P51813 whole entry): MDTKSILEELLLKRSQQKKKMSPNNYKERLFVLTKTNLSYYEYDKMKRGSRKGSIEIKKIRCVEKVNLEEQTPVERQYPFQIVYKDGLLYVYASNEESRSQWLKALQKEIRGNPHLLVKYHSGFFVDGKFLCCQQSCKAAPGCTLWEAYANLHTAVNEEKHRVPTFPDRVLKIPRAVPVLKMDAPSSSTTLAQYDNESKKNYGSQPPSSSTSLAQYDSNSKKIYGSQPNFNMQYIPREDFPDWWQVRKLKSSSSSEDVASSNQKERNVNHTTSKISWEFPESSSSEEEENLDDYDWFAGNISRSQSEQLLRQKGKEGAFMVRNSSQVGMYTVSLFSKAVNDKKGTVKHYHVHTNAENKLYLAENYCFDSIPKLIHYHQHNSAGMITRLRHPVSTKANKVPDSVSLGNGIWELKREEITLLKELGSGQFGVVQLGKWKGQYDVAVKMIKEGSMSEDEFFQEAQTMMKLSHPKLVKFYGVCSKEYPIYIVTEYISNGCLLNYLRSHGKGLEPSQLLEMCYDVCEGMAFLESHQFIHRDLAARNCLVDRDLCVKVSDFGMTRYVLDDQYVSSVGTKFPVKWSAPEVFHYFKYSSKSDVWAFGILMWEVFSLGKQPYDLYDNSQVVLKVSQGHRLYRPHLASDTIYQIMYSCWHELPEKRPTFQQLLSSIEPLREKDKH

CHEK2 = CHEK2 (Homo sapiens, UniProt O96017); experiment: kinase panel; format: biochemical
PIM2 = PIM2 (Homo sapiens, UniProt Q9P1W9); experiment: kinase panel; format: biochemical
PASK = PASK (Homo sapiens, UniProt Q96RG2); experiment: kinase panel; format: biochemical
CRAF = CRAF (Homo sapiens, UniProt P04049); experiment: kinase panel; format: biochemical
Chain of CRAF (P04049 whole entry): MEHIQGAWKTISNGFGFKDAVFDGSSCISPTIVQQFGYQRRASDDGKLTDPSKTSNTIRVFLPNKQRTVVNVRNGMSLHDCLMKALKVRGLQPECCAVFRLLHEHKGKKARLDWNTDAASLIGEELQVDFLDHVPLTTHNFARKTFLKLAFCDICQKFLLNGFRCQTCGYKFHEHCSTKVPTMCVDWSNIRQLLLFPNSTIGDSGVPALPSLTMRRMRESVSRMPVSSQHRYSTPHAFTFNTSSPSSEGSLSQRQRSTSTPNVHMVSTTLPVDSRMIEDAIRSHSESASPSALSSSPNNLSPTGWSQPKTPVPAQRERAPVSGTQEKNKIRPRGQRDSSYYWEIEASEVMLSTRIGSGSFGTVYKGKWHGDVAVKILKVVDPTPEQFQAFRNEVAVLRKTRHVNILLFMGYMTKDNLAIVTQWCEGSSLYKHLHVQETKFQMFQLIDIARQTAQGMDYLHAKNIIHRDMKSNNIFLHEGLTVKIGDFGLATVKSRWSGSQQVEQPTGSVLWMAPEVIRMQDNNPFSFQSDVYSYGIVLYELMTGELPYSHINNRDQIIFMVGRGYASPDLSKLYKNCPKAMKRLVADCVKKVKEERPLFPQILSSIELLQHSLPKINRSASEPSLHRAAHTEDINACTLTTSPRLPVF

PKC-GAMMA = PKC-GAMMA (Homo sapiens, UniProt P05129); experiment: kinase panel; format: biochemical
SGK3 = SGK3 (Homo sapiens, UniProt Q96BR1); experiment: kinase panel; format: biochemical
HIPK4 = HIPK4 (Homo sapiens, UniProt Q8NE63); experiment: kinase panel; format: biochemical
Chain of HIPK4 (Q8NE63 whole entry): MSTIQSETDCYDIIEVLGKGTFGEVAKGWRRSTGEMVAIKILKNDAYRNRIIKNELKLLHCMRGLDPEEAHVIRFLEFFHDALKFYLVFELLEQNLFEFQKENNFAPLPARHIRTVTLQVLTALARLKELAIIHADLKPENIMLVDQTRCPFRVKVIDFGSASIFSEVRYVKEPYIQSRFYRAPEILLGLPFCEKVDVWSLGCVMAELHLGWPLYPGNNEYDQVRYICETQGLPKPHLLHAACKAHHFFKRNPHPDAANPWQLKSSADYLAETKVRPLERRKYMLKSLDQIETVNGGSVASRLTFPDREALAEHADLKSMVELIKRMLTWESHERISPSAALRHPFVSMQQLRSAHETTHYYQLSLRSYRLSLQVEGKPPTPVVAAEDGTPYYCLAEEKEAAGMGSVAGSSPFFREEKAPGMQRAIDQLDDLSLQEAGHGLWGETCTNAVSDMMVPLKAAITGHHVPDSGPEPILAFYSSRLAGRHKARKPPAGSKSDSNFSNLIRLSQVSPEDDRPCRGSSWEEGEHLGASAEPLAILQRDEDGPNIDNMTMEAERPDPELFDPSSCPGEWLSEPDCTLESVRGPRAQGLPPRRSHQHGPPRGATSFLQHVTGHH

BRSK2 = BRSK2 (Homo sapiens, UniProt Q8IWQ3); experiment: kinase panel; format: biochemical
ABL1 = ABL1 (Homo sapiens, UniProt P00519); experiment: kinase panel; format: biochemical
JNK3 = JNK3 (Homo sapiens, UniProt P53779); experiment: kinase panel; format: biochemical
LIMK1 = LIMK1 (Homo sapiens, UniProt P53667); experiment: kinase panel; format: biochemical
CHEK1 = CHEK1 (Homo sapiens, UniProt O14757); experiment: kinase panel; format: biochemical
BLK = BLK (Homo sapiens, UniProt P51451); experiment: kinase panel; format: biochemical
SIK = SIK (Homo sapiens, UniProt P57059); experiment: kinase panel; format: biochemical
SRPK2 = SRPK2 (Homo sapiens, UniProt P78362); experiment: kinase panel; format: biochemical
CLK4 = CLK4 (Homo sapiens, UniProt Q9HAZ1); experiment: kinase panel; format: biochemical
CDK6-CYCLIND3 = CDK6-CYCLIND3 (Homo sapiens, UniProt Q00534); experiment: kinase panel; format: biochemical
CK1-EPSILON = CK1-EPSILON (Homo sapiens, UniProt P49674); experiment: kinase panel; format: biochemical
FGFR2 = FGFR2 (Homo sapiens, UniProt P21802); experiment: kinase panel; format: biochemical
JAK3 = JAK3 (Homo sapiens, UniProt P52333); experiment: kinase panel; format: biochemical
PKC-ETA = PKC-ETA (Homo sapiens, UniProt P24723); experiment: kinase panel; format: biochemical
[3] = tested on: L858R/T790M/I941R EGFR Ba/F3 cells; experiment: Ba/F3 cell proliferation; format: cell-based; conditions: Ba/F3 L858R/T790M/I941R versus L858R/T790M
Summary of the method: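 The I941R mutation was introduced into L858R/T790M EGFR by site-directed mutagenesis, and Ba/F3 stable clones were selected in puromycin (2 μg/ml). Cells were treated with the test compound for 72 h and growth was read by MTS assay. Points were run in six wells, with experiments repeated at least three times. Curves were fitted by non-linear regression to a sigmoidal dose response.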

CK1-GAMMA3 = CK1-GAMMA3 (Homo sapiens, UniProt Q9Y6M4); experiment: kinase panel; format: biochemical
NEK7 = NEK7 (Homo sapiens, UniProt Q8TDX7); experiment: kinase panel; format: biochemical
RET = RET (Homo sapiens, UniProt P07949); experiment: kinase panel; format: biochemical
Chain of RET (P07949 29-1114): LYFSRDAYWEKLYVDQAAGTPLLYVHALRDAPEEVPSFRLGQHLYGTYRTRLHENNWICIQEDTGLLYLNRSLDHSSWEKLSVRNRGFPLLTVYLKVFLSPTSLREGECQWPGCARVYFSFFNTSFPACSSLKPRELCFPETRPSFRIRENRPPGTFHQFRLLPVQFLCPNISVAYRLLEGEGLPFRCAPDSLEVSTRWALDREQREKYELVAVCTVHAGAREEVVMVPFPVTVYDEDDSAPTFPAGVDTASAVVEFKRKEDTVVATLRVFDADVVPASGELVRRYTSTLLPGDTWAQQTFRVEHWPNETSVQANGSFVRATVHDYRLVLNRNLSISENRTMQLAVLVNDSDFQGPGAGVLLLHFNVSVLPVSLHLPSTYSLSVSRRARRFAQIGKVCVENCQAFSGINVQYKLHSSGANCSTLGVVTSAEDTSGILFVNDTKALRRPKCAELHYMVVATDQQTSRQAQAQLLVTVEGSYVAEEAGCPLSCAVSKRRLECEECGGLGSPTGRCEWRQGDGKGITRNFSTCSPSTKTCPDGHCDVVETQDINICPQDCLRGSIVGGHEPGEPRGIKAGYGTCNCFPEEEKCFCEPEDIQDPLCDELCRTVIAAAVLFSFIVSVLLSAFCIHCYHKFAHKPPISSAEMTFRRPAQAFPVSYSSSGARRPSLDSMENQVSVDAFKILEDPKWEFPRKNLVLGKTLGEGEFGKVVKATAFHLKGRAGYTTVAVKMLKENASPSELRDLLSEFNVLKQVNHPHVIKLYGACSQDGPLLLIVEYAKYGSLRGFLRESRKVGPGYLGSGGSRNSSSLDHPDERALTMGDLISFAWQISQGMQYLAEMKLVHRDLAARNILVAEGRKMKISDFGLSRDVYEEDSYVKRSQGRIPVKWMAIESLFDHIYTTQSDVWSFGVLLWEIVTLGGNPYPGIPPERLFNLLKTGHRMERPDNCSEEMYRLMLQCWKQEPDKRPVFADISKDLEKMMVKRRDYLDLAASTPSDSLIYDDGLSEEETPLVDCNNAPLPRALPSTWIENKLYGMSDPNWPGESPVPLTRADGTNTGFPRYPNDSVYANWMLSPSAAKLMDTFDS

[4] = tested on: L858R/T790M-mutant lung cancer (genetically engineered mice); experiment: Mouse efficacy study, tumor volume by MRI; format: in vivo; conditions: EAI045 alone 60 mg/kg oral once daily, 4 weeks
PAK5 = PAK5 (Homo sapiens, UniProt Q9P286); experiment: kinase panel; format: biochemical
H1 receptor = H1 receptor (Homo sapiens, UniProt P35367); experiment: H1 receptor calcium assay; format: cell-based
Chain of H1 receptor (P35367 whole entry): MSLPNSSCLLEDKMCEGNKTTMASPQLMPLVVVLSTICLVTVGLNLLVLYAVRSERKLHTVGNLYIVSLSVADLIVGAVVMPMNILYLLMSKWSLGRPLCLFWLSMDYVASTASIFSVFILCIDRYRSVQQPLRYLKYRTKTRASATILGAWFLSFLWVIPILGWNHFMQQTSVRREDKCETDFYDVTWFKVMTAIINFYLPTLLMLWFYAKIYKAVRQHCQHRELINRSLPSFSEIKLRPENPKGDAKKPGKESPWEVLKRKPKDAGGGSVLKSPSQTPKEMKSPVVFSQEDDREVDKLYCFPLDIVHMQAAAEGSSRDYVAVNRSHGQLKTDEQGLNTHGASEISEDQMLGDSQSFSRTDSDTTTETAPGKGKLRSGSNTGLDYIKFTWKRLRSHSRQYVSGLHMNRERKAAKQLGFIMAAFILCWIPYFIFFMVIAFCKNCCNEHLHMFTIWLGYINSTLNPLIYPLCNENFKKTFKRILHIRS

Chain of FER (P16591 whole entry): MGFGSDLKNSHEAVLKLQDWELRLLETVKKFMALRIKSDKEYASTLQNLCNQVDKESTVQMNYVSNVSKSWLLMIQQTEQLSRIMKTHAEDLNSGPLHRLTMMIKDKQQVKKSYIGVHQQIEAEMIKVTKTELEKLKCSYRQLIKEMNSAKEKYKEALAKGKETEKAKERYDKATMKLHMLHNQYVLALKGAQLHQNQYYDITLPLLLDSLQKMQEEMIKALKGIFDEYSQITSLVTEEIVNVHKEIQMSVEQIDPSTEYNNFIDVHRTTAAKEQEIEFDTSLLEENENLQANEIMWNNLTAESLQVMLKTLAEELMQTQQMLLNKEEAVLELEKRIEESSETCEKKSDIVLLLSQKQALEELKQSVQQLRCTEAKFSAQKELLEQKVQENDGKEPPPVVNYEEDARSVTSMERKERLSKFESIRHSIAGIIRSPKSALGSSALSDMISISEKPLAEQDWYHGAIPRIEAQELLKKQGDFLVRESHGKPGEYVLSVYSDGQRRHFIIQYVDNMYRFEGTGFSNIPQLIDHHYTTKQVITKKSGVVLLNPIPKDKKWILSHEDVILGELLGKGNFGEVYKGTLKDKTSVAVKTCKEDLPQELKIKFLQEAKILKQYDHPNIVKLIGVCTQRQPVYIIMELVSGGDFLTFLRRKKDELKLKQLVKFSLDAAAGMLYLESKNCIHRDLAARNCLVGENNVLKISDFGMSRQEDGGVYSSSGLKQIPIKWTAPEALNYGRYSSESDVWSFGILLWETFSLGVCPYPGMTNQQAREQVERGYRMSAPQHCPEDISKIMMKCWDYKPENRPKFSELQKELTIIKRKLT

inhibition at 1 µM (BRSK1): 0%
IC50 (CYP3A4): > 10 µM
inhibition at 1 µM (SGK1): 6%
inhibition at 1 µM (FER): 4%
inhibition at 1 µM (P70S6K1): 0%
inhibition at 1 µM (DYRK1A): 0%
inhibition at 1 µM (TBK1): 3%
IC50 [1]: 7 µM
inhibition at 1 µM (SNF1LK2): 0%
inhibition at 1 µM (HIPK1): 1%
maximal plasma concentration [2]: 0.57 µM
half-life ([2]; plasma, oral): 2.15 h
inhibition at 1 µM (PI3K-DELTA): 0%
inhibition at 1 µM (BMX): 1%
inhibition at 1 µM (CHEK2): 0%
inhibition at 1 µM (PIM2): 2%
inhibition at 1 µM (PASK): 1%
inhibition at 1 µM (CRAF): 0%
inhibition at 1 µM (PKC-GAMMA): 0%
inhibition at 1 µM (SGK3): 0%
inhibition at 1 µM (HIPK4): 0%
inhibition at 1 µM (BRSK2): 0%
inhibition at 1 µM (ABL1): 1%
inhibition at 1 µM (JNK3): 0%
inhibition at 1 µM (LIMK1): 0%
inhibition at 1 µM (CHEK1): 0%
inhibition at 1 µM (BLK): 3%
inhibition at 1 µM (SIK): 0%
inhibition at 1 µM (SRPK2): 10%
inhibition at 1 µM (CLK4): 0%
inhibition at 1 µM (CDK6-CYCLIND3): 2%
inhibition at 1 µM (CK1-EPSILON): 0%
inhibition at 1 µM (FGFR2): 1%
inhibition at 1 µM (JAK3): 0%
inhibition at 1 µM (PKC-ETA): 0%
inhibition at 1 µM (CK1-GAMMA3): 6%
inhibition at 1 µM (NEK7): 0%
inhibition at 1 µM (RET): 0%
inhibition at 1 µM (PAK5): 0%
IC50 (H1 receptor): > 30 µM
SMILES: O=C(Nc1nccs1)C(c1cc(F)ccc1O)N1Cc2ccccc2C1=O (stereo not drawn) [EAI045, 2-(5-fluoro-2-hydroxyphenyl)-2-(1-oxo-2,3-dihydro-1H-isoindol-2-yl)-N-(1,3-thiazol-2-yl)acetamide]
sensitivity of proliferation to the allosteric inhibitor [3]: dramatically more sensitive
tumor response [4]: did not respond

From article PMC4929832 (Nature, 2016)
